In one series the target is T1, Cytochrome P450 1A2 (Homo sapiens, UniProt P05177).
T1 sequence (P05177 whole entry): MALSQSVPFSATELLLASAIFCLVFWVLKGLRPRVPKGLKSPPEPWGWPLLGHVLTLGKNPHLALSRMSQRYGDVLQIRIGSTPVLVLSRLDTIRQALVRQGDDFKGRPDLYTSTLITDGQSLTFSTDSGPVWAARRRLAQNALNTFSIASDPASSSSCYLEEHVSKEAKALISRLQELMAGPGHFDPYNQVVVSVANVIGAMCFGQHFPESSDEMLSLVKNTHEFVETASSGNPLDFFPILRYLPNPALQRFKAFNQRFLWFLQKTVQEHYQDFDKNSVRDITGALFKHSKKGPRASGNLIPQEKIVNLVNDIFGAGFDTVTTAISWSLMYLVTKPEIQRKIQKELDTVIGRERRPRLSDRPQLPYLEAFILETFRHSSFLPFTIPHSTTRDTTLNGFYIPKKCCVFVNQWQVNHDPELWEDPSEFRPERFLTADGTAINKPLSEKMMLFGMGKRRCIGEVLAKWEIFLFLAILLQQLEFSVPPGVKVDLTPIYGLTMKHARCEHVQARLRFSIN
In words: Inhibition of human CYP1A2 expressed in Escherichia coli DH5alpha. Format: ADME.

Series [1] deals with Mus musculus. In words: Toxicity in diet-induced obese mouse model assessed as effect on food intake at 30 mg/kg, po qd for 7 days. Type of series: organism-based. The note with it: in vivo, 168 h. A digest of the protocol:
(§1)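 DIO mice were dosed by oral gavage once daily for 7 days, with a vehicle-dosed cohort as the comparator. Body weight was read relative to the vehicle group, and food intake and activity levels were monitored in dosed and vehicle cohorts. In some studies, animals were first acclimated to gavage for a few weeks, until their weights stopped changing, before dosing began.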

For series [2], the system named is Mus musculus. The experiment in a line: Toxicity in diet-induced obese mouse model assessed as effect on activity levels at 30 mg/kg, po qd for 7 days. Type of series: organism-based. Particulars: in vivo, 168 h. In short, it runs like this:
as §1

Series [3] is described as follows: Oral bioavailability in Sprague-Dawley rat at 2.9 mg/kg. Format: ADME, organism-based. The note with it: in vivo.
Series [4] can be described thus: AUC in Sprague-Dawley rat at 2.9 mg/kg, po. The note with it: in vivo. Format: ADME, organism-based.
Series [5] concerns Mus musculus. In words: Antiobesity in diet-induced obese mouse model assessed as decrease in body weight at 30 mg/kg, po qd for 7 days relative to control. Particulars: 168 h. Format: functional. In short, it runs like this: as §1
Another series concerns Rattus norvegicus. The experiment in a line: Volume of distribution in Sprague-Dawley rat at 2.9 mg/kg, po. Particulars: in vivo. Type of series: ADME, organism-based.
Series [6] in a line: Clearance in Sprague-Dawley rat at 2.9 mg/kg, po. Particulars: in vivo. Type of series: ADME, organism-based.
The nature of series [7]: Half life in Sprague-Dawley rat at 2.9 mg/kg, po. Format: ADME, organism-based. Particulars: in vivo.

One may read the IC50 as the concentration that inhibits the measured activity by half. High values mean lower potency, low ones higher potency. In turn, `O=C(NCCO)c1ccc(-n2c3ccc(F)cc3c3[nH]ncc32)cc1` had an IC50 on Cytochrome P450 1A2 of 7.94 µM.

Compound `Fc1ccc2c(c1)c1[nH]ncc1n2-c1cccnc1` had an IC50 against Cytochrome P450 1A2 of 0.126 µM.

Broadly, the bioavailability is the share of a dose that reaches the circulation, judged against a reference dose that is usually intravenous. Read a high bioavailability as much systemic uptake. By AUC is commonly meant concentration integrated over time. A low value points to low exposure. The term inhibition in vivo denotes the drop in the measured response relative to a control, in per cent. By CL/F is commonly meant the apparent clearance, not corrected for the fraction that reaches the circulation. As a reminder, the half-life is the time needed for the level to fall by half in the phase considered. With `Cc1nc2[nH]cnc2cc1-n1c2ccc(F)cc2c2[nH]ncc21`, the Activity entry in the series with Mus musculus [1] and in the series on Mus musculus [2] was “Non-toxic” throughout. The bioavailability in series [3] worked out at 70%. The compound also showed an AUC in [4] of 2240 ng·h/mL. In the series with Mus musculus [5], the inhibition in vivo at 30 mg/kg came to 4%. In addition, the Vd in the series with Rattus norvegicus is 1.597 L/kg. In series [6], this compound showed a CL/F of 17.2 mL/min/kg. On Cytochrome P450 1A2, this compound had an IC50 of 3.16 µM. Besides, the half-life in series [7] is 6 h.

`Cc1c(-n2c3ccc(F)cc3c3[nH]ncc32)cnc2[nH]cnc12` had an IC50 against Cytochrome P450 1A2 of more than 50.1 µM.

On Cytochrome P450 1A2, `Clc1ccc2c3[nH]ncc3n(-c3cccnc3)c2c1` gave an IC50 of 0.0631 µM.

Regarding `Fc1cc2c3[nH]ncc3n(-c3cccnc3)c2cc1F`, on Cytochrome P450 1A2, the IC50 was 0.0501 µM.

As for `Cc1cc(C(=O)NCCO)ccc1-n1c2ccc(F)cc2c2[nH]ncc21`, half-maximal inhibition on Cytochrome P450 1A2 (IC50) was put at 7.94 µM.

For the compound `Cc1nc2c(cc1-n1c3ccc(F)cc3c3[nH]ncc31)ncn2C`, at Cytochrome P450 1A2, half-maximal inhibition (IC50) was put at 20 µM.

As to `Nc1ncc(-n2c3ccc(F)cc3c3[nH]ncc32)cc1Cl`, half-maximal inhibition at Cytochrome P450 1A2 (IC50) was put at 0.158 µM.

Source of the values: ChEMBL document CHEMBL3797041, “Discovery of potent, reversible MetAP2 inhibitors via fragment based drug discovery and structure based drug design-Part 2” (Bioorg Med Chem Lett, 2016).
